Experimental data as given in ChEMBL document CHEMBL1144815, “Diphenidol-related diamines as novel muscarinic M4 receptor antagonists” (Bioorg Med Chem Lett, 2008).
Where a name gives a salt, the structure may show the parent alone. Active and inactive are the calls of the source. No cut-off for these calls is given here.

Columns and labels:
[1] = target: T1, Muscarinic acetylcholine receptor M5 (Homo sapiens) (UniProt P08912); assay: Antagonist activity at human muscarinic M5 receptor expressed in CHO cells assessed as inhibition of basal Eu-GTP binding; type: cell-based
T1 sequence (whole entry): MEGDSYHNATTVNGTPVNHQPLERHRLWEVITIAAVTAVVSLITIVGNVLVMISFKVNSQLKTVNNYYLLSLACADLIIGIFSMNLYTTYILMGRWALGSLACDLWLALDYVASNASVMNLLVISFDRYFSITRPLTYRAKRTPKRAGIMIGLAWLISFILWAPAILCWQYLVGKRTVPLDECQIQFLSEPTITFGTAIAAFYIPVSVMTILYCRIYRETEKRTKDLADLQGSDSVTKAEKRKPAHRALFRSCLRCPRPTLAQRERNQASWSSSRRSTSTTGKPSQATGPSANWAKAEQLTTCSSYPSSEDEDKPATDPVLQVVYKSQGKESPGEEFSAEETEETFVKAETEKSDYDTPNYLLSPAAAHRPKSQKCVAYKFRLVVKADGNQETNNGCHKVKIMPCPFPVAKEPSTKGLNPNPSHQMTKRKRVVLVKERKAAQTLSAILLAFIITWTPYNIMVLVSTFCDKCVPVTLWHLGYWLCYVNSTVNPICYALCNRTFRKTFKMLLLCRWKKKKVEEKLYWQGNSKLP

[2] = target: T2, Muscarinic acetylcholine receptor M1 (Homo sapiens) (UniProt P11229); assay: Antagonist activity at human muscarinic M1 receptor expressed in CHO cells assessed as inhibition of basal Eu-GTP binding; type: cell-based
T2 sequence (whole entry): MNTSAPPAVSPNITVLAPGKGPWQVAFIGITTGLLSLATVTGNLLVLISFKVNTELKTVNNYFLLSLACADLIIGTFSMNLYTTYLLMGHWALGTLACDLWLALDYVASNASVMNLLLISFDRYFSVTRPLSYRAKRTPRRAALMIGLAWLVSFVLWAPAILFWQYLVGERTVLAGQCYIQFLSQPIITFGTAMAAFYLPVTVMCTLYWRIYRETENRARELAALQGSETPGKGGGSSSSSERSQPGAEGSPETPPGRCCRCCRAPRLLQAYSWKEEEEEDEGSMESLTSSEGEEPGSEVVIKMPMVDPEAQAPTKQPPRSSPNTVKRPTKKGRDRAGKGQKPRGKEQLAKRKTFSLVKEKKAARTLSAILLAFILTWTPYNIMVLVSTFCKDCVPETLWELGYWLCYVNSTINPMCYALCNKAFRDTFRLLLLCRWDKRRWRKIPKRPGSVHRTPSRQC

[3] = target: T3, Muscarinic acetylcholine receptor M3 (Homo sapiens, UniProt P20309); assay: Antagonist activity at human muscarinic M3 receptor expressed in CHO cells assessed as inhibition of carbachol-induced Eu-GTP binding; type: cell-based
Outline: (§1)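 Membranes from CHO-K1 cells stably expressing the human receptor subtype. Agonist was carbachol, and the read-out was carbachol-stimulated binding of the non-hydrolysable analogue Eu-GTP to Gα subunits. pKb was estimated functionally by concentration-ratio analysis. Values are the mean of three experiments run in triplicate.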
Target sequence in this assay (P20309 whole entry, looked up): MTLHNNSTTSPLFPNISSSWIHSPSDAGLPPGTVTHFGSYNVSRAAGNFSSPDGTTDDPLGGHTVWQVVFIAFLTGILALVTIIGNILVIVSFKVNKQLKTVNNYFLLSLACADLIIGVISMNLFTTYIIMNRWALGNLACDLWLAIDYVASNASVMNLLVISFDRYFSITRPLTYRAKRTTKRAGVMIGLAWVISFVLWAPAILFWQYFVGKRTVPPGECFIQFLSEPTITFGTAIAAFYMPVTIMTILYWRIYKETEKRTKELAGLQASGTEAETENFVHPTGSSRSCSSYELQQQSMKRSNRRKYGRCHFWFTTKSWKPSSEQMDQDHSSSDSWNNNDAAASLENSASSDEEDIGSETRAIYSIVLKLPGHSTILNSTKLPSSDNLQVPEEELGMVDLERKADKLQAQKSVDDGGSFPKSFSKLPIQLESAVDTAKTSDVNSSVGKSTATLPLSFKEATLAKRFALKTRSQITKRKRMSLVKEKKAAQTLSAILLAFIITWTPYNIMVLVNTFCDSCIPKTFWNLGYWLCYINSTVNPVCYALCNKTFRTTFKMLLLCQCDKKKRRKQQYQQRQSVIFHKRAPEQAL

[4] = target: T3, Muscarinic acetylcholine receptor M3; assay: Antagonist activity at human muscarinic M3 receptor expressed in CHO cells assessed as inhibition of basal Eu-GTP binding; type: cell-based
Target sequence in this assay (P20309 whole entry, looked up): as above

[5] = target: T3, Muscarinic acetylcholine receptor M3; assay: Displacement of [3H]N-methylscopolamine from human muscarinic M3 receptor expressed in CHO-K1 cells; type: cell-based
Target sequence in this assay (P20309 whole entry): as the sequence (P20309 whole entry, looked up) above

[6] = target: T4, Muscarinic acetylcholine receptor M2 (Homo sapiens) (UniProt P08172); assay: Antagonist activity at human muscarinic M2 receptor expressed in CHO cells assessed as inhibition of carbachol-induced Eu-GTP binding; type: cell-based; outline: as §1
T4 sequence (whole entry): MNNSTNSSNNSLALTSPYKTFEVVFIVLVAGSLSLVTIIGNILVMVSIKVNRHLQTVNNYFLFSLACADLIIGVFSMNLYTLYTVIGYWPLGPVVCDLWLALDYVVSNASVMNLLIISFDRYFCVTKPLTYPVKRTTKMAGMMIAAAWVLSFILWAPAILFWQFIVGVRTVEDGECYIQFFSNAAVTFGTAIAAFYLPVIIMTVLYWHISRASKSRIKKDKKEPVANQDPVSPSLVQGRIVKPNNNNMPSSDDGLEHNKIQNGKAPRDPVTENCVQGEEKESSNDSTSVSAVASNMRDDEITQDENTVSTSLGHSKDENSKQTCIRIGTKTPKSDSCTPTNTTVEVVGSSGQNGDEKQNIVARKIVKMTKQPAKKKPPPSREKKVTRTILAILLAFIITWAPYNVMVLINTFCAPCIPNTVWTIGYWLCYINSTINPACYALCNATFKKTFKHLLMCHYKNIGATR

[7] = target: T2, Muscarinic acetylcholine receptor M1 (Homo sapiens); assay: Antagonist activity at human muscarinic M1 receptor expressed in CHO cells assessed as inhibition of carbachol-induced Eu-GTP binding; type: cell-based; outline: as §1
[8] = target: T5, Muscarinic acetylcholine receptor M4 (Homo sapiens) (UniProt P08173); assay: Antagonist activity at human muscarinic M4 receptor expressed in CHO cells assessed as inhibition of basal Eu-GTP binding; type: cell-based
T5 sequence (whole entry): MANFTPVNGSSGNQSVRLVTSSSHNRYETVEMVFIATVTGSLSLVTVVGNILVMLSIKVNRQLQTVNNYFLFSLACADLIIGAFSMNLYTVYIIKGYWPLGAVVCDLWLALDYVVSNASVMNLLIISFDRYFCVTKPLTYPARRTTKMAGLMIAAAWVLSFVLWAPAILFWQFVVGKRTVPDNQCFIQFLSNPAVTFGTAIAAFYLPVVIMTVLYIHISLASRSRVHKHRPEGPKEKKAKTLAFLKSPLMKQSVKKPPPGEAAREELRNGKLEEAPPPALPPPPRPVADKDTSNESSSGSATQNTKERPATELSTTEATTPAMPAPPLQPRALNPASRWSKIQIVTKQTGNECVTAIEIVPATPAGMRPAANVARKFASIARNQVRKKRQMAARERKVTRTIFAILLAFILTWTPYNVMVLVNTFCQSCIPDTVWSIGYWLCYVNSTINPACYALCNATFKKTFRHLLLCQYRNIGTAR

[9] = target: T6, Muscarinic acetylcholine receptor M1 (Homo sapiens, UniProt P11229); assay: Displacement of [3H]N-methylscopolamine from human muscarinic M1 receptor expressed in CHO-K1 cells; type: cell-based
T6 sequence (P11229 whole entry): T2 sequence (whole entry)

[10] = target: T5, Muscarinic acetylcholine receptor M4 (Homo sapiens); assay: Antagonist activity at human muscarinic M4 receptor expressed in CHO cells assessed as inhibition of forskolin-stimulated cAMP accumulation in absence of carbachol at 01 nM to 1 uM; type: functional, cell-based
[11] = target: T7, Muscarinic acetylcholine receptor M2 (Homo sapiens, UniProt P08172); assay: Displacement of [3H]N-methylscopolamine from human muscarinic M2 receptor expressed in CHO-K1 cells; type: cell-based
T7 sequence (P08172 whole entry): T4 sequence (whole entry)
Outline: (§2)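 Binding was measured in CHO-K1 stable transfectants expressing the human receptor subtype. Labelled ligand was [³H]-N-methylscopolamine chloride. Values are the mean of three experiments performed in triplicate.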

[12] = target: T1, Muscarinic acetylcholine receptor M5 (Homo sapiens); assay: Antagonist activity at human muscarinic M5 receptor expressed in CHO cells assessed as inhibition of carbachol-induced Eu-GTP binding; type: cell-based; outline: as §1
[13] = target: T4, Muscarinic acetylcholine receptor M2 (Homo sapiens); assay: Antagonist activity at human muscarinic M2 receptor expressed in CHO cells assessed as inhibition of basal Eu-GTP binding; type: cell-based
[14] = target: T8, Muscarinic acetylcholine receptor M4 (Homo sapiens, UniProt P08173); assay: Displacement of [3H]N-methylscopolamine from human muscarinic M4 receptor expressed in CHO-K1 cells; type: cell-based; outline: as §2
T8 sequence (P08173 whole entry): T5 sequence (whole entry)

[15] = target: T5, Muscarinic acetylcholine receptor M4 (Homo sapiens); assay: Antagonist activity at human muscarinic M4 receptor expressed in CHO cells assessed as inhibition of carbachol-induced Eu-GTP binding; type: cell-based; outline: as §1
[16] = target: T8, Muscarinic acetylcholine receptor M4; assay: Antagonist activity at human muscarinic M4 receptor expressed in CHO cells assessed as blockade of carbachol-induced inhibition of forskolin-stimulated cAMP accumulation; type: functional, cell-based
[17] = target: T9, Muscarinic acetylcholine receptor M5 (Homo sapiens, UniProt P08912); assay: Displacement of [3H]N-methylscopolamine from human muscarinic M5 receptor expressed in CHO-K1 cells; type: cell-based; outline: as §2
T9 sequence (P08912 whole entry): T1 sequence (whole entry)

Activity [1] | Activity [2] | pKb [3] | Activity [4] | Ki [5] [nM] | pKb [6] | pKb [7] | Activity [8] | Ki [9] [nM] | Activity [10] | Ki [11] [nM] | pKb [12] | Activity [13] | Ki [14] [nM] | pKb [15] | EC50 [16] [nM] | IC50 [16] [nM] | Ki [17] [nM] | Compound
inactive | inactive | 5.63 | inactive | 724 | 5.55 | 5.74 | inactive | 2290 | inactive | 1100 | 5.84 | inactive | 6.46 | 7.9 | 54 | > 1000 | 1820 | CCOC(=O)c1c(C)[nH]c2ccc3c(c12)CN1CCc2cc(OC)ccc2C1O3 (stereo not drawn)
– | – | – | – | 661 | – | – | – | 603 | – | 7240 | – | – | 1170 | – | – | – | 1410 | OC(CCCN1CCNCC1)(c1ccccc1)c1ccccc1
– | – | – | – | – | – | – | – | – | – | 2820 | – | – | 912 | – | – | – | 1290 | OC(CCCN1CCCCC1)(c1ccccc1)c1ccccc1 [DIPHENIDOL HYDROCHLORIDE]
– | – | – | – | 275 | – | – | – | 200 | – | 275 | – | – | 288 | – | – | – | 708 | C[N+]1(CCCC(O)(c2ccccc2)c2ccccc2)CCCCC1
inactive | inactive | 6.25 | inactive | 372 | 6.1 | 6.04 | inactive | 603 | – | 363 | 6.02 | inactive | 12.6 | 7.83 | 67 | 67 | 589 | C[N+]1(CCCC(O)(c2ccccc2)c2ccccc2)CCC(C2CC[N+](C)(CCCC(O)(c3ccccc3)c3ccccc3)CC2)CC1 (stereo not drawn)
– | – | – | – | 7410 | – | – | – | 7760 | – | 35500 | – | – | 9770 | – | – | – | 13500 | CN1CCN(CCCC(O)(c2ccccc2)c2ccccc2)CC1
– | – | – | – | 4070 | – | – | – | 2950 | – | 23400 | – | – | 4790 | – | – | – | 9550 | C[N+]1(C)CCN(CCCC(O)(c2ccccc2)c2ccccc2)CC1
– | – | – | – | 5250 | – | – | – | 5750 | – | 3980 | – | – | 1170 | – | – | – | 2880 | CN1CCC(C2CCN(CCCC(O)(c3ccccc3)c3ccccc3)CC2)CC1
– | – | – | – | 7590 | – | – | – | 17400 | – | 25700 | – | – | 22900 | – | – | – | 6920 | C[N+]1(CCCC(O)(c2ccccc2)c2ccccc2)CCN(c2ccccc2)CC1
